From ChEMBL document CHEMBL4765342, “Substituted benzothiophene and benzofuran derivatives as a novel class of bone morphogenetic Protein-2 upregulators: Synthesis, anti-osteoporosis efficacies in ovariectomized rats and a zebrafish model, and ADME properties” (Eur J Med Chem, 2020) come the findings set out here.

The source made the active and inactive calls. The rule behind the calls is not given here.

The test system of data set [1] is Rattus norvegicus. Put plainly: Antiosteoporotic activity in Sprague-Dawley rat model of OVX-induced bone loss assessed as increase in thickness of trabeculae at 30 mg/kg, ig administered for 3 months with 1 day break after 6 consecutive days administration. The class given is functional, organism-based. In a few lines:
(§1)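 Female SD rats given bilateral ovariectomy (sham: fat tissue removed instead), adapted 1 week beforehand; dosing began on postoperative day 10, n = 10 per group. Test drugs as 3 mg/mL suspension by gavage; raloxifene hydrochloride at 0.5 mg/mL. Controls got water. Tetracycline 30 mg/kg ip 16 and 3 days before euthanasia. Tibia stained sections give trabecular morphology and TBV%. BMD of L4-6 measured by densitometry under pentobarbital 45 mg/kg anaesthesia. Reported as mean ± SD.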

A short description of data set [2]: Permeability across apical to basolateral side in human Caco-2 cells assessed as […] yellow leakage at 10 uM incubated for 2 hrs LC-MS/MS analysis. The class given is ADME, cell-based. The note with it: caco-2, 2 h. The method in brief: (§2)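 Caco-2 monolayers, apical to basolateral direction. Plates preincubated 30 min at 37 °C, then exposed to 10 µM compound for 2 h at 37 °C without shaking. Donor and receiver samples were quenched, centrifuged and measured by LC/MS/MS, in duplicate. Papp calculated from receiver concentration, area and time. Monolayer integrity checked by TEER and by Lucifer yellow leakage (30 min, 37 °C, ex 485/em 530 nm).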
A general note: Passage across Caco-2 layers is used to estimate intestinal permeability.

Data set [3] can be described thus: in vitro. The note with it: human, liver microsomes. (Liver microsomes are vesicles of endoplasmic reticulum, rich in cytochrome P450 enzymes.)
In data set [4] the test system is Rattus norvegicus. Put plainly: Antiosteoporotic activity in Sprague-Dawley rat model of OVX-induced bone loss assessed as increase in trabecular bone volume at 30 mg/kg, ig administered for 3 months with 1 day break after 6 consecutive days administration. It is filed as functional, organism-based. The method in brief: as §1
The subject of data set [5] is Rattus norvegicus. Put plainly: Antiosteoporotic activity in Sprague-Dawley rat model of OVX-induced bone loss assessed as narrowed gap between trabeculae at 30 mg/kg, ig administered for 3 months with 1 day break after 6 consecutive days administration. The class given is functional, organism-based. In a few lines: as §1
Data set [6] has as its system Rattus norvegicus. In words: Antiosteoporotic activity in Sprague-Dawley rat model of OVX-induced bone loss assessed as increase in number of trabeculae at 30 mg/kg, ig administered for 3 months with 1 day break after 6 consecutive days administration. It is filed as functional, organism-based. The method in brief:
as §1

Data set [7] relates to Rattus norvegicus. In words: Antiosteoporotic activity in Sprague-Dawley rat model of OVX-induced bone loss assessed as increase in trabecular bone mineral density at 30 mg/kg, ig administered for 3 months with 1 day break after 6 consecutive days administration. It is filed as functional, organism-based. In a few lines: as §1
Data set [8] is described as follows: Apparent permeability across apical to basolateral side in human Caco-2 cells at 10 uM incubated for 2 hrs LC-MS/MS analysis. The class given is ADME, cell-based. Particulars: Caco-2. In a few lines: as §2
Data set [9] can be described thus: Permeability across apical to basolateral side in human Caco-2 cells assessed as transepithelial electrical resistance at 10 uM incubated for 2 hrs LC-MS/MS analysis. The note with it: caco-2, 2 h. It is filed as ADME, cell-based. In a few lines: as §2
Data set [10] in a line: in vitro. Particulars: human, liver microsomes. This is another data set of the same source.
The subject of a further data set is MC3T3-E1. Put plainly: Cytotoxicity against mouse MC3T3-E1 cells at 100 uM. The class given is cell-based. Particulars: mc3t3-e1, 100 µM.
The target in data set [11] is Runt-related transcription factor 2 (Mus musculus) (UniProt Q08775). In words: Upregulation of Runx2 transcriptional activity in mouse MC3T3-E1 cells transfected with p6OSE2-luc at 10 uM incubated for 48 hrs by firefly luciferase reporter gene assay relative to control. It is filed as cell-based. The note with it: filed as activator. In a few lines:
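MC3T3-E1 cells reverse-transfected in suspension with p6OSE2-luc (Runx2-responsive reporter), 100 ng DNA per well, 10^5 cells/ml in α-MEM with 10% FBS, 37 °C in CO2. After 24 h the medium was replaced with complete medium containing compound, with lovastatin as positive control. Firefly luciferase read after a further 48 h as relative luminescence units. Significance by Dunnett's test.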
On the technique in general: Reporter assays use an easily measured gene product as a stand-in for the process of interest.

Sequence of Runt-related transcription factor 2 (Mus musculus) (Q08775 whole entry): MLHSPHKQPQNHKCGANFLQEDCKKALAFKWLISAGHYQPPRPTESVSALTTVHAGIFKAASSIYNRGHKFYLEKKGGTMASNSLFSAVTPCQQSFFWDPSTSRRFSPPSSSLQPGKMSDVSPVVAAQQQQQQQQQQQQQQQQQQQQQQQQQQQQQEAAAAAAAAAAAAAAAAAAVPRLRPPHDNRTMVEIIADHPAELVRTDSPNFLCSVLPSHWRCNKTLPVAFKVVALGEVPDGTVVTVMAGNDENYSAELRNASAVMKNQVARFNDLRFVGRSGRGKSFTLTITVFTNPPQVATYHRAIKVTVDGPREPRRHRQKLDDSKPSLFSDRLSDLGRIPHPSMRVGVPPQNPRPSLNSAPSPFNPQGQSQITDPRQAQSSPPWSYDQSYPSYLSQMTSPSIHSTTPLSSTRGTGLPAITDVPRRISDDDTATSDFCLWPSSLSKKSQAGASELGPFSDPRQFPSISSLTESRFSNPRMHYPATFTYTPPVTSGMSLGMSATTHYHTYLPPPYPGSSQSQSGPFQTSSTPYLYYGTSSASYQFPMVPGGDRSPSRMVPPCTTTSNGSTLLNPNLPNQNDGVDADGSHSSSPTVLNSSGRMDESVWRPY

With `CC(=O)c1cc2ccccc2s1`, the outcome with Rattus norvegicus [1], with Rattus norvegicus [4], in the data set with Rattus norvegicus [5], with Rattus norvegicus [6] and with Rattus norvegicus [7] was Active. Moreover, the Activity is 0.179% in data set [2] and 351 Ω·cm² in [9]. Further, the microsomal CLint at 0.5 h, 100 µM in “in vitro [3]” was more than 300 µL/min/mg. In [8], the Papp A→B at 2 h, 10 µM came out at 22.1 ×10⁻⁶ cm/s. In the data set “in vitro [10]”, this molecule displayed a half-life at 0.5 h, 100 µM of 1.25 min.

As for `COc1ccc2cc(C(=O)OCCN(C)C)oc2c1`, the result in the data set on Rattus norvegicus [1], in the data set with Rattus norvegicus [4], in the data set with Rattus norvegicus [5], with Rattus norvegicus [6] and in the data set with Rattus norvegicus [7] was Active.

Regarding `CC[C@H](C)C(=O)O[C@H]1C[C@@H](C)C=C2C=C[C@H](C)[C@H](CC[C@@H]3C[C@@H](O)CC(=O)O3)[C@H]21` [LOVASTATIN], the Activity entry with MC3T3-E1 was “Toxic”; in data set [11], 256%.

As a reminder, the microsomal CLint is the capacity of the preparation to metabolise the compound, expressed as a volume cleared per time. Low values mean greater metabolic stability, high ones faster metabolism. Usually Papp A→B stands for the apparent permeability from the apical to the basolateral side of a cell layer. The term half-life denotes how long it takes for the measured level to halve. Read a low half-life as fast loss.
